Results published in ChEMBL document CHEMBL5154735, “Interaction of A3 adenosine receptor ligands with the human multidrug transporter ABCG2” (Eur J Med Chem, 2022).

Tests used:
ABCG2 [1] = target: T1, ABCG2 (Homo sapiens, UniProt Q9UNQ0); test: Activation of human ABCG2-mediated ATPase activity preincubated for 2 mins followed by ATP addition at 2.5 M and measured after 20 mins by colorimetric assay relative to control; parameters: dose or concentration left out as unconfirmed; details: read-out: Activity
T1 sequence (Q9UNQ0 whole entry): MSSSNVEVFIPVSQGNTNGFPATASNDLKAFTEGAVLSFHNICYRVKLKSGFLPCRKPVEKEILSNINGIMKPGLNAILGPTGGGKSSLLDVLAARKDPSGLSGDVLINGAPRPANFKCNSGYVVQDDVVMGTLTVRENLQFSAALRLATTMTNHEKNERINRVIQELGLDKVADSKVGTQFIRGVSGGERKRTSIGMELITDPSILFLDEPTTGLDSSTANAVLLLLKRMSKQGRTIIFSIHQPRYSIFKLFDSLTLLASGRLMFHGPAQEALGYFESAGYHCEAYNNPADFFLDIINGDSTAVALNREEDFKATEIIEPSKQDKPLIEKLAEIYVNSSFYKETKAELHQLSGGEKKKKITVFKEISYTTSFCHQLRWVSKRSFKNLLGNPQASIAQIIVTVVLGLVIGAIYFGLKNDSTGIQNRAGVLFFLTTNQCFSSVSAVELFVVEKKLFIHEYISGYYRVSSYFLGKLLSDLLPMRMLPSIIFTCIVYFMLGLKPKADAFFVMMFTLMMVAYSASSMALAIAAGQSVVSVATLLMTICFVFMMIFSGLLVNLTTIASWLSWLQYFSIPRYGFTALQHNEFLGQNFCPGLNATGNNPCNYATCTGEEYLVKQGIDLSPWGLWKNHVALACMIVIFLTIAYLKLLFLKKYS
Method in brief: (§1)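 Total membrane vesicles from High-Five insect cells expressing human ABCG2 (hypotonic lysis, differential centrifugation), 10 μg protein/tube, in MES-Tris pH 6.8 buffer with KCl, MgCl2, NaN3, EGTA, ouabain, DTT. Compound in DMSO added ± sodium orthovanadate (0.3 mM), DMSO control. Preincubated 2 min at 37°C, then 5 mM ATP, 20 min. SDS stop, Pi measured colorimetrically. Three independent experiments in duplicate, mean ± SE.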

ABCG2 [2] = target: T1, ABCG2; test: Activation of human ABCG2-mediated ATPase activity preincubated for 2 mins followed by ATP addition at 10 M and measured after 20 mins by colorimetric assay relative to control; parameters: dose or concentration left out as unconfirmed; details: read-out: Activity; method in brief: as §1
ABCG2 [3] = target: T1, ABCG2; test: Effect on human ABCG2 transporter preincubated for 2 mins followed by ATP addition assessed as basal ATPase activity at 100 nM and measured after 20 mins by colorimetric assay relative to control; details: read-out: Activity; method in brief: as §1
Adenosine receptor A3 = target: T2, Adenosine receptor A3 (Homo sapiens, UniProt P0DMS8); test: Binding affinity towards human adenosine A3 receptor
T2 sequence (P0DMS8 whole entry): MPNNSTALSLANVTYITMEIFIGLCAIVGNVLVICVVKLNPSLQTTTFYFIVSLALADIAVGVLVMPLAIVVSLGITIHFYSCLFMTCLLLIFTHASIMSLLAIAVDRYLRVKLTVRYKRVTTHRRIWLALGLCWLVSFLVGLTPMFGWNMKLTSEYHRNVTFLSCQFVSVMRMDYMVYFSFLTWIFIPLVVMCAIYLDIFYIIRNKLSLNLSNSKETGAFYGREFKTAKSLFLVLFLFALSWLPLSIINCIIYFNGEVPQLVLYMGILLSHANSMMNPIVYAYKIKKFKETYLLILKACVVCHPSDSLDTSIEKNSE

ABCG2 [4] = target: T1, ABCG2; test: Activation of human ABCG2-mediated ATPase activity preincubated for 2 mins followed by ATP addition at 100 nM and measured after 20 mins by colorimetric assay relative to control; details: read-out: Activity; method in brief: as §1
ABCG2 [5] = target: T1, ABCG2; test: Inhibition of human ABCG2 in human R5 cells assessed as inhibition of mitoxantrone efflux at 10 uM measured by flow cytometric analysis relative to control; assay type: cell-based; details: probe mitoxantrone
Method in brief: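 HEK293 cells transfected with full-length ABCG2 (R-5) or empty pcDNA vector, grown in MEM with 10% FBS and 2 mg/ml G418. Cells incubated in IMDM with 5% FBS, 5 μM mitoxantrone (final) ± compound, 37°C for 45 min. Washed in cold IMDM, resuspended in cold PBS with 1% BSA, read by flow cytometry.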

[6] = target: T3, Broad substrate specificity ATP-binding cassette transporter ABCG2 (Homo sapiens, UniProt Q9UNQ0); test: Activation of human ABCG2-mediated ATPase activity preincubated for 2 mins followed by ATP addition and measured after 20 mins by colorimetric assay; method in brief: as §1
T3 sequence (Q9UNQ0 whole entry): T1 sequence (Q9UNQ0 whole entry)

ABCG2 [7] = target: T1, ABCG2; test: Activation of human ABCG2-mediated ATPase activity preincubated for 2 mins followed by ATP addition at 2.5 uM and measured after 20 mins by colorimetric assay relative to control; details: read-out: Activity; method in brief: as §1

CCCNc1nc(C#Cc2ccc(Cl)s2)nc2c1ncn2[C@@H]1O[C@H](C(=O)NC)[C@@H](O)[C@H]1O gave an activity at 20 min (ABCG2 [1]) of 124% and an activity at 20 min (ABCG2 [2]) of 122%.
CNC(=O)[C@H]1O[C@@H](n2cnc3c(NC)nc(C#Cc4ccc(Cl)s4)nc32)[C@H](O)[C@@H]1O showed an activity at 20 min (ABCG2 [1]) of 112% and an activity at 20 min (ABCG2 [2]) of 122%.
In the case of CNc1nc(C#Cc2ccc(Cl)s2)nc2c1ncn2[C@@H]1O[C@H](C(=O)OC)[C@@H](O)[C@H]1O, the activity at 20 min, 0.1 µM (ABCG2 [3]) is reported as at most 30%.
Cn1cnc2c(NCCc3ccccc3)nc(C#Cc3ccc(Cl)s3)nc21 gave a Ki (Adenosine receptor A3) of at least 99 nM and an activity at 20 min, 0.1 µM (ABCG2 [4]) of 92.1%.
COc1ccc(CCNC2=NC(I)=NC3=NC=CC32)cc1O (configuration not stated) was tested, and the Ki (Adenosine receptor A3) was at least 99 nM and the activity at 20 min, 0.1 µM (ABCG2 [4]) was 79.6%.
For Clc1cccc(CNC2=NC(C#Cc3ccc(Cl)s3)=NC3=NC=NC32)c1 (configuration not stated), the activity at 20 min, 0.1 µM (ABCG2 [4]) was 40.5%.
Fc1ccc(C#CC2=NC3=NC=NC3C(NCc3cccc(Cl)c3)=N2)cc1F (configuration not stated) showed an inhibition at 10 µM (ABCG2 [5]) of 81.4%, an activity at 20 min (ABCG2 [1]) of 165% and an activity at 20 min (ABCG2 [2]) of 164%. For the same compound, the Ki (Adenosine receptor A3) was at least 99 nM and the EC50 [6] was 50 nM.
For COc1ccc(CCNC2=NC(C#Cc3ccc(Cl)s3)=NC3=NC=CC32)cc1O (configuration not stated), the Ki (Adenosine receptor A3) was at least 99 nM and the activity at 20 min, 0.1 µM (ABCG2 [4]) was 104%.
In the case of Clc1ccc(C#CC2=NC3=NC=NC3C(NCCc3ccccc3)=N2)s1 (configuration not stated), the Ki (Adenosine receptor A3) is reported as at least 99 nM and the activity at 20 min, 0.1 µM (ABCG2 [4]) is reported as 80.8%.
With Oc1ccc(CCNC2=NC(C#Cc3ccc(Cl)s3)=NC3=NC=NC32)cc1O (configuration not stated) the Ki (Adenosine receptor A3) was at least 99 nM and the activity at 20 min, 0.1 µM (ABCG2 [4]) was 95.9%.
CCOC(=O)[C@]12C[C@@H]1[C@@H](n1cnc3c(NC)nc(C#Cc4ccc(F)s4)nc31)[C@H](O)[C@@H]2O gave an activity at 20 min, 0.1 µM (ABCG2 [3]) of at most 30%.
Work on CNc1nc(C#Cc2ccc(Cl)s2)nc2c1ncn2[C@H]1[C@H](O)[C@H](O)[C@@]2(C(=O)OCCc3ccccc3)C[C@H]12 yielded an activity at 20 min, 0.1 µM (ABCG2 [3]) of at most 30%.
CNc1nc(C#Cc2ccc(Cl)s2)nc2c1ncn2[C@H]1[C@H](O)[C@H](O)[C@@]2(C(=O)OCCCc3ccccc3)C[C@H]12 showed an activity at 20 min, 0.1 µM (ABCG2 [4]) of 38.8%.
CNC(=O)C1O[C@@H](n2cnc3c(NCc4cccc(I)c4)ncnc32)[C@H](O)[C@@H]1O (single isomer, unassigned) was tested, and the activity at 20 min (ABCG2 [1]) was 66.2%, the activity at 20 min (ABCG2 [2]) was 98.2% and the EC50 [6] was 70 nM.
In the case of O[C@@H]1[C@H](O)C2CC2[C@H]1n1cnc2c(NCc3cccc(Cl)c3)nc(C#Cc3ccc(F)c(F)c3)nc21 (single isomer, unassigned), the activity at 20 min (ABCG2 [1]) is reported as 75.2%, the activity at 20 min (ABCG2 [2]) is reported as 54.1% and the Ki (Adenosine receptor A3) is reported as at least 99 nM.
Work on CCOC(=O)C12CC1[C@@H](n1cnc3c(NC)nc(C#Cc4ccc(Cl)s4)cc31)[C@H](O)[C@@H]2O (single isomer, unassigned) yielded an activity at 20 min, 0.1 µM (ABCG2 [3]) of at most 30%.
CCOC(=O)C12C[C@@H]1[C@@H](n1ccc3c(NCCCc4ccccc4)nc(C#Cc4ccccc4)nc31)[C@H](O)[C@@H]2O (single isomer, unassigned) gave an activity at 20 min, 0.1 µM (ABCG2 [4]) of 37.9%.
Work on CCOC(=O)C12CC1[C@@H](n1ccc3c(NCC4CC4)nc(C#Cc4ccccc4)nc31)[C@H](O)[C@@H]2O (single isomer, unassigned) yielded an activity at 20 min, 0.1 µM (ABCG2 [3]) of at most 30%.
CCOC(=O)C12CC1[C@@H](n1cnc3c(NCCc4ccc(O)c(OC)c4)nc(C#Cc4ccc(Cl)s4)nc31)[C@H](O)[C@@H]2O (single isomer, unassigned) was tested, and the activity at 20 min, 0.1 µM (ABCG2 [4]) was 59.3%.
Compound CNC(=O)C12CC1[C@@H](n1cnc3c(N[C@H]4C[C@@H]4c4ccc(F)c(F)c4)nc(C#Cc4cccc(F)c4)nc31)[C@H](O)[C@@H]2O (single isomer, unassigned) has an inhibition at 10 µM (ABCG2 [5]) of 97.2%, an activity at 20 min, 2.5 µM (ABCG2 [7]) of 101% and an EC50 [6] of 14 nM.
